The EternaBench riboswitch data

System: MS2 coat protein
Assay: apparent Kd, MS2 coat protein; higher = weaker binding; RNA-MaP array; tryptophan 2.4 mM where present
Procedure, shortened: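 Green signal was scaled to red-channel RNA signal and control-cluster median Fmax, and the apparent Kd was taken as the median of filtered per-cluster binding-curve fits. The binding series used SNAP-549-labelled MS2 coat protein from 0.7 or 1.5 nM, doubling to 3 µM, on designs transcribed by stalled E. coli RNA polymerase on Illumina sequencing-chip clusters. Each series ran without and then with constant ligand in 100 mM Tris-HCl pH 7.5, 80 mM KCl, 4 mM MgCl2, BSA, DTT, yeast tRNA and Tween-20.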

[1] = designed as: OFF switch for tryptophan, no ligand
[2] = ligand present: tryptophan, designed as: OFF switch for tryptophan
[3] = designed as: ON switch for tryptophan, no ligand
[4] = ligand present: tryptophan, designed as: ON switch for tryptophan

| Sequence | apparent Kd [1] | apparent Kd [2] | apparent Kd [3] | apparent Kd [4] |
| --- | --- | --- | --- | --- |
| AGCGUGCAUAGGAAAACUAUGUACGCAAAUCGAGGACCGGUACGGCCGCCACUCGUCCUCAACAUGAGGAUCACCCAUGUAAUAA | 19.9 nM | 34.7 nM | – | – |
| AGUUACUCGAACAUGGUUGACGAGUGGCAACGAGGACCGGUACGGCCGCCACUCGAAUAAACAUGAGGAUCACCCAUGUACAAAU | – | – | 135 nM | 104 nM |
| AGUUAUUCGAACAUGGUUGACGAGUGGCAACGAGGACCGGUACGGCCGCCACUCGAAUAAACAUGAGGAUCACCCAUGUACAAAU | – | – | 342 nM | 287 nM |
| AGUUUGGACUCGGCCGCCACUCGUGAUGCUUUGGCACAUGAGGAUCACCCAUGUGGUCGGCCUUAGAGGACCGGGAGUACCAGCC | – | – | 405 nM | 43 nM |
| AUAACCCUUGACUAAAACACUAAAUCAGUUCGAGGACCGGUACGGCCGCCACUCGUGUCAAGACAUGAGGAUCACCCAUGUACCU | – | – | 35.8 nM | 23.3 nM |
| AUAAUAAUCAUGGGUGAAGGUCCUCGCAAACGAGGACCGGUACGGCCGCCACUCGAACAUGAGGAUCACCCAUGUGUGAGGACCU | – | – | 58.8 nM | 36.9 nM |
| AUUCAUGGAAACAUGACAUACAUAACCGGUCGAGGACCGGUACGGCCGCCACUCGGUUGGUGGCACAUGAGGAUCACCCAUGUUA | – | – | 23.9 nM | 26.4 nM |
| AUUGUCGUGUCGGCCGCCACUGUCAUGGUUUUCGUGGAAAACAUGAGGAUCACCCAUGUAAUUGACAGGACCGGGACAUGGCGGC | 9.29 nM | 10.4 nM | – | – |
| CACGCACGAUCGGCCGCCACUCAUGUAGCUUACAUGAGGAUCACCCAUGUAUUUUCUUUCUUAUAGAGGACCGGGAUCGUGCGUG | – | – | 17.6 nM | 15.3 nM |
| CCUCAAUAGACGGCCGCCACUGAGACAUGAGGAUACAUGAGGAUCACCCAUGUGGGUGUGUCACGCAGGACCGGGUCAAGACCCG | – | – | 523 nM | 514 nM |
| CUACAUUUGUAGAAACCGGUCAACAAUAAUCGAGGACCGGUACGGCCGCCACUCGUAUAAUUUAAUACAUGAGGAUCACCCAUGU | – | – | 14.9 nM | 15.4 nM |
| CUAUAUAUAUCGGCCGCCACUUACUCAUGAGGUAACAACAUGAGGAUCACCCAUGUUUGAGGAUCAAGGACCGGGAUAUAUAUAG | – | – | 27.4 nM | 16.6 nM |
| CUCAUCCACGCGGCCGCCACUAUUUUUAGGUGUGGGUGUGACGUAUUACAUGAGGAUCACCCAUGUAGGACCGGGCGUGGAUGAG | 385 nM | 485 nM | – | – |
| CUUGGCUGUGCGGCCGCCACUGACUCAUCCUGCAUUACAUGAGGAUCACCCAUGUUGCGGCCUCCCAGGACCGGGCAUAGCCUGC | – | – | 390 nM | 91.3 nM |
| GAGCUCGUGGACUGGCGUGCUCCGCUCCGUCGAGGACCGGUACGGCCGCCACUCGACAUGAGGAUCACCCAUGUGUGAGCUCGCG | 62.5 nM | 30.6 nM | – | – |
| GAGUAGAGGACGGCCGCCACUGAACAUGAGGAUCACCCAUGUCGUGAUCCGUUACCUAAAGAAGAUAGGACCGGGUCAUGUACUC | 27.3 nM | 28.7 nM | – | – |
| GCGUGGUCUGCGGCCGCCACUCAAGGAGCUACAUAGCUCCUAGACAUGAGGAUCACCCAUGUCGCGAGGACCGGGUAGAUUCUCC | – | – | 96 nM | 30.8 nM |
| GCUAGGUCAUCGGCCGCCACUAUUAGUGGUUCGAACAUGAGGAUCACCCAUGUGCCACAUGCGCAUAGGACCGGGAUGACCUAGC | – | – | 12.7 nM | 9.42 nM |
| GGAGUAGAUGCGGCCGCCACUUUCUCAAGACACUACAUGAGGAUCACCCAUGUCCAUUCUACACUAAGGACCGGGCAUCCCAUGG | – | – | 54.3 nM | 39.5 nM |
| GGUUACUCUACGGCCGCCACUGAUAAAUAAUAAACCUGUACAUAAACAUGAGGAUCACCCAUGUACAGGACCGGGUAGUGUAACC | – | – | 32.8 nM | 24.1 nM |
| GUUGUAUACUCGGCCGCCACUGAGAGAGUCAUGUAAACAUGAGGAUCACCCAUGUAAUAUAUAUACAGGACCGGGAGUAUGGUAA | 15 nM | 12.9 nM | – | – |
| UAAUCAGUGCCGGUUCUCGGAUCCUCAUGUCGAGGACCGGUACGGCCGCCACUCGGAACAUGAGGAUCACCCAUGUAAUAAUAAU | 97.3 nM | 92.7 nM | – | – |
| UAUCGUCAGACGGCCGCCACUAGAACAUGAGGAUCACCCAUGUAAGUGGCCGGUCUCCUCAUGACUAGGACCGGGUCUGACGAAU | 8.69 nM | 9.94 nM | – | – |
| UAUUAUCAGUCGGCCGCCACUGACACAUGAGGAUCACCCAUGUAAUUUGGGUUAUAUAGAAAAUACAGGACCGGGACUAAGGCUA | 260 nM | 276 nM | – | – |
| UCGUUUUAGUCGGCCGCCACUGUAUGCAUGUUUAACAUGAGGAUCACCCAUGUCCCGUUCUAUUUCAGGACCGGGACGUAAUCGA | – | – | 525 nM | 344 nM |
| UUAUAAGUACCGGUCCUCAGAUCCUCAUGACGAGGACCGGUACGGCCGCCACUCGAAACAUGAGGAUCACCCAUGUAAUAAUAUU | 22.1 nM | 20 nM | – | – |
| UUCGUAUUGUCGGCCGCCACUGCAACAUGAGGAUCACCCAUGUAAGAAUGGUUGUAAAUAUAUUACAGGACCGGGACAAUAGUAA | 17.6 nM | 51.6 nM | – | – |
| UUUUACGGCGAUCUGGGUUUACCAGAUCGGCGAGGACCGGUACGGCCGCCACUCGUGUUUCUUUGACAUGAGGAUCACCCAUGUA | – | – | 26.9 nM | 16.2 nM |
